From PubChem BioAssay
The list is not random: actives were taken first. Their share in the collection is about 2.5%.
SR-BI DiI inh: inhibitors of mouse SR-BI mediated HDL lipid uptake; Q61009; ldlA[mSR-BI] CHO cells, DiI-HDL uptake fluorescence, 3 h; inhibition, % at 12.5 µM; 320,000 compounds, 0.96% hits; AID 488896;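 active means mean replicate inhibition of at least 70% and a set share of replicates each scoring 70 or more; inconclusive means meets just one of the two criteria; inactive means fails both criteria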;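 further: 0% = median of neutral control wells and 100% = median of positive control wells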
DYRK1A inh: Dyrk1A (rat) kinase inhibition | ADP-Glo luminescence, NFATc1 peptide | inhibition, % at 12.5 µM | 310,000 compounds, 0.43% hits;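 further: plate controls were vehicle with enzyme for no effect and no enzyme for full effect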
NSD2 inh: NSD2 (human) methyltransferase inhibition; O96028; NSD2 peptide methylation, AlphaScreen, 120 min; inhibition, % at 12.5 µM; 310,000 compounds, 0.54% hits
Target sequence (O96028 whole entry, looked up): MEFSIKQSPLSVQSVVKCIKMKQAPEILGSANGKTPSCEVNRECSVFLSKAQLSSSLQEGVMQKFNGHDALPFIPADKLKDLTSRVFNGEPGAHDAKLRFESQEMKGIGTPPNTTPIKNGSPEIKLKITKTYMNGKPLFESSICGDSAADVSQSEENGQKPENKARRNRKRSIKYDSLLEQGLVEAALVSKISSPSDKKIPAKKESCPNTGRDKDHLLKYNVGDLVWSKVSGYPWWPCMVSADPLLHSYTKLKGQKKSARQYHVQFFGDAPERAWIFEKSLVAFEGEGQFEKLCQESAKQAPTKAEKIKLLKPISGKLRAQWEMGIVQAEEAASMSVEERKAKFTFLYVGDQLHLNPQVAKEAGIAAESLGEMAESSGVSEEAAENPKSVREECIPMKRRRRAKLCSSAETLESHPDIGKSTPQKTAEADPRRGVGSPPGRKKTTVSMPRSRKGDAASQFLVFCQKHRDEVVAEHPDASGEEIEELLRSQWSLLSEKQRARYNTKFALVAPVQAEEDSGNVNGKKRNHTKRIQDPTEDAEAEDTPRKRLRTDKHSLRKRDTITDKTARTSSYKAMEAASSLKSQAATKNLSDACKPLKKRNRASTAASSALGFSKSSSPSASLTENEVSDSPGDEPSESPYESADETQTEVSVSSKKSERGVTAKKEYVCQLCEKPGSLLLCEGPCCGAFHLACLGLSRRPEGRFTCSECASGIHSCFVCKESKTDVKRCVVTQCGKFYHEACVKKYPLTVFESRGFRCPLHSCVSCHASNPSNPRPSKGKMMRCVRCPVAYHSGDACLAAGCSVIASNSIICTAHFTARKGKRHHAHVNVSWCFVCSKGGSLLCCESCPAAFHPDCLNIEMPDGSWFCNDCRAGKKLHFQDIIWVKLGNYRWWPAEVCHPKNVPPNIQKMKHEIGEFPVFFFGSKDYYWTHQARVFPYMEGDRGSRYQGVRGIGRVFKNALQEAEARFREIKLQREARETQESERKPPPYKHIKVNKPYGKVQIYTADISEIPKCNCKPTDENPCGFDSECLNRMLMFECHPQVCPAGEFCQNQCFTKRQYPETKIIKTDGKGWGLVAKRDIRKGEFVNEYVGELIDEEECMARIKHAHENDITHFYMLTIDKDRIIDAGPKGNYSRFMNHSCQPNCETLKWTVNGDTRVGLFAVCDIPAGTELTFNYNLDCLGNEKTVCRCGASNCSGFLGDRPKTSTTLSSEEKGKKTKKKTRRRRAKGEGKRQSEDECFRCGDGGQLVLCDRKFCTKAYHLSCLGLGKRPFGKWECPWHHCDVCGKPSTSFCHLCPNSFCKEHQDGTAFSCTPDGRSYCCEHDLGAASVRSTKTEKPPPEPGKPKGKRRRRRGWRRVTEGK
CDK5 inh: CDK5/p35 (human) kinase inhibition. Q00535+Q15078. Recombinant CDK5/p35, ADP-Glo luminescence, 60 min. inhibition, % at 10 µM. 330,000 compounds, 0.01% hits. AID 488839;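 active means highest replicate inhibition of at least 50% and at least 75% of replicates reaching 50%; inconclusive means only one of the two criteria met; inactive means both criteria failed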;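 further: plate controls were DMSO neutral control for no effect and GW8510 at 10 µM for full effect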
dFosB activator: enhances mouse delta FosB homodimer DNA binding; activation, % at 25 µM; 340,000 compounds, 0.99% hits; AID 493131; purified delta FosB, TAMRA-CDK5 oligo fluorescence polarization; percent of positive-control signal above neutral wells;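 active means mean activation above about 17%, with every replicate also reaching it, limit read from the data, passing the limit was not always enough; inconclusive means only one of the two conditions met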
SR-BI uptake up: SR-BI HDL lipid transfer activation. CHO ldlA[mSR-BI] cells, DiI-HDL uptake fluorescence, 3 h; 100 = double the neutral-control signal. activation, % at 12.5 µM. 320,000 compounds, 0.096% hits. AID 504775;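 active means mean replicate activation of at least 60% and every replicate at or above 60%; inconclusive means mean or all-replicate condition met, but not both; inactive means mean below 60% and not all replicates reaching 60%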;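 further: 0% = median plate neutral-control signal and 100% = twice that signal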
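Assay system: LDL receptor-deficient CHO ldlA cells overexpressing murine SR-BI / Medium: BSA-supplemented, HEPES-buffered Ham's F12, pH 7.4 / Probe or stimulus: DiI-labelled HDL at 10 µg/mL final / Timing: compound with DiI-HDL co-incubation, 3 h at 37 °C / Technique: bottom-read cell fluorescence after medium removal, ex 550/em 595 nm / Measure: HDL uptake via cellular fluorescence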
Starred values were filed as active, the others as inactive. Unless noted, no stated cut-off is given here; in the data, active means inhibition above about 50%; inactive means the rest.

`COc1ccc2c(c1)C(=O)N1[C@H]3c4cc(Br)ccc4OC[C@@H]3[C@H](c3ccccc3)[C@]1(C)C(=O)N2` gave SR-BI DiI inh -11, DYRK1A inh 7, CDK5 inh 0, dFosB activator 3 and SR-BI uptake up 11.
O=[N+]([O-])c1cccc(NC(=S)Nc2nc(-c3ccccc3Cl)cs2)c1 was read as SR-BI DiI inh 84*, DYRK1A inh -10, NSD2 inh 0, CDK5 inh -1, dFosB activator -1 and SR-BI uptake up -84.
Cc1ccccc1C(C)(O)c1cnc(C)n1Cc1ccccc1 (centres undefined) was read as NSD2 inh 2.
Screening COc1ccc(-c2nn(-c3ccccc3)cc2/C=C/C(=O)OCC(=O)Nc2ccc(C#N)cc2)cc1 returned SR-BI DiI inh 87*, DYRK1A inh 4, CDK5 inh 0, dFosB activator -8 and SR-BI uptake up -87.
`CNC(=O)c1c(NC(=O)c2ccc(N3C(=O)CCC3=O)cc2)sc2c1CCCC2` gave SR-BI DiI inh 87*, DYRK1A inh 1, CDK5 inh -2, dFosB activator -7 and SR-BI uptake up -87.
For Cc1cc(C(=O)COC(=O)C2=NNC(=O)CC2)c(C)n1-c1ccc(OC(F)F)cc1 the results were SR-BI DiI inh 8, DYRK1A inh -7, NSD2 inh 0, CDK5 inh 0, dFosB activator -13 and SR-BI uptake up -8.
`O=C(CSc1ccccc1)N/N=C/c1ccccc1O` gave SR-BI DiI inh 16, DYRK1A inh -1, NSD2 inh -2, CDK5 inh 1, dFosB activator 1 and SR-BI uptake up -16.
O=C(COc1ccc(/C=C2/NC(=O)NC2=O)cc1)Nc1ccc(F)cc1 was read as SR-BI DiI inh -4, DYRK1A inh -1, NSD2 inh 1, CDK5 inh -3, dFosB activator 40* and SR-BI uptake up 4.
Screening CC(=O)Nc1ccc2ccccc2c1[N+](=O)[O-] returned SR-BI DiI inh -9, DYRK1A inh 21, NSD2 inh 1, CDK5 inh 0, dFosB activator 2 and SR-BI uptake up 9.
For O=C(O)c1cccc(S(=O)(=O)NCc2cccs2)c1 the results were SR-BI DiI inh -15, DYRK1A inh 0, NSD2 inh 0, CDK5 inh 1, dFosB activator 1 and SR-BI uptake up 15.
Screening COc1ccc(S(=O)(=O)N2CCOCC2)cc1NC(=O)COC(=O)CCS(=O)(=O)c1ccc(C)cc1 returned SR-BI DiI inh -21, DYRK1A inh -4, NSD2 inh 1, CDK5 inh 1, dFosB activator -7 and SR-BI uptake up 21.
COc1ccc(-c2cc(=O)oc3c(C)c(OC(C)C(=O)NCc4ccccn4)ccc23)cc1 (centres undefined) was read as SR-BI DiI inh 77*, DYRK1A inh 3, CDK5 inh -1, dFosB activator -6 and SR-BI uptake up -77.
O=S(=O)(c1cccs1)N1CCc2ccccc21 was read as SR-BI DiI inh -14, DYRK1A inh 10, NSD2 inh 9, CDK5 inh -1, dFosB activator 29* and SR-BI uptake up 14.
CCOc1cccc(/C=N/NC(=O)c2ccc3c(c2)OCCO3)c1O was read as SR-BI DiI inh 87*, DYRK1A inh 3, NSD2 inh 11, CDK5 inh -1, dFosB activator 1 and SR-BI uptake up -87.
Screening Nc1nonc1-n1nnc(C(=O)N/N=C/c2cc(Br)ccc2O)c1CNc1ccccc1 returned SR-BI DiI inh 48, DYRK1A inh -4, CDK5 inh -1, dFosB activator 52* and SR-BI uptake up -48.
Screening COc1ccc2c(COC(=O)CCS(=O)(=O)c3ccc(C)cc3)cc(=O)oc2c1 returned SR-BI DiI inh -20, DYRK1A inh -1, NSD2 inh -1, CDK5 inh -6, dFosB activator -12 and SR-BI uptake up 20.
O=C(NC(=S)NC1CCS(=O)(=O)C1)c1ccccc1 (centres undefined) was read as SR-BI DiI inh -13, DYRK1A inh -10, NSD2 inh 1, CDK5 inh 2, dFosB activator 7 and SR-BI uptake up 13.
For CN(Cc1c(C(=O)N/N=C/c2ccc(O)cc2)nnn1-c1nonc1N)C1CCCCC1 the results were SR-BI DiI inh -2, DYRK1A inh 41, NSD2 inh -2, CDK5 inh 0, dFosB activator 29* and SR-BI uptake up 2.
`COc1ccc(Nc2nc(-c3cccc(OC)c3O)nc3ccccc23)cc1` gave SR-BI DiI inh 83*, DYRK1A inh -3, NSD2 inh -3, CDK5 inh -2, dFosB activator -9 and SR-BI uptake up -83.
Screening O=C(Cn1nnc(-c2cccs2)n1)N1CCOCC1 returned SR-BI DiI inh -68, NSD2 inh -5, CDK5 inh 0, dFosB activator -9 and SR-BI uptake up 68*.
Screening COC(=O)c1cc(NC(=O)c2cc(-c3ccc(C(F)(F)F)cc3)oc2C(F)(F)F)ccc1N1CCOCC1 returned SR-BI DiI inh 81*, DYRK1A inh -1, NSD2 inh -1, CDK5 inh 1, dFosB activator -5 and SR-BI uptake up -81.
`CCc1ccc(OCc2cccc(C(=O)N/N=C\c3cnn(C)c3C)c2)cc1` gave SR-BI DiI inh 92*, DYRK1A inh 3, NSD2 inh -5, CDK5 inh 1, dFosB activator -6 and SR-BI uptake up -92.
For CCc1nc2ccc(C(=O)N3CCN(C(=O)c4ccco4)CC3)cn2c1N(CC)CCOC the results were NSD2 inh -1.
CS(=O)(=O)c1ccc(Cl)c(NC(=O)COc2ccc3c(c2)CCC3)c1 was read as SR-BI DiI inh -2, DYRK1A inh -3, NSD2 inh -3, CDK5 inh 1, dFosB activator -9 and SR-BI uptake up 2.
For CN(C)CCCNC(=O)c1ccc(-c2cc(O)c3ncccc3c2)cc1 the results were SR-BI DiI inh -7, DYRK1A inh 22, CDK5 inh -2, dFosB activator 46* and SR-BI uptake up 7.
